The species entered for data set [1] is Rattus norvegicus. Kind of data set: In vitro metabolic stability value after 30 min of incubation with liver microsomes of rat was determined. The note with it: Microsome. It is filed as functional. The gist of the method:
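Compound at 10 µM incubated at 37 °C with dog, human or rat liver microsomes. Residual parent compound quantified directly by LC-MS. Value is percent parent remaining after 30 min.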
For orientation: Liver microsomes are vesicles of endoplasmic reticulum, rich in cytochrome P450 enzymes.

Data set [2] concerns Human immunodeficiency virus 1. Kind of data set: Toxicity value against wild type HIV-1 IIIB was determined. It is filed as functional. In a few lines:
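MT4 cells (150 000 cells/mL) mock-infected, run in parallel with HIV-infected cultures over an identical compound concentration range. Incubated 3 days at 37 °C, 5% CO₂. Reduced expression of the […] GFP reporter serves as the toxicity marker.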

Data set [3] concerns Human immunodeficiency virus 1. Put plainly: Protease inhibitory activity against HIV-1 r13025 mutant strain was determined. It is filed as functional, organism-based.
Data set [4] deals with Human immunodeficiency virus 1. Put plainly: Protease inhibitory activity against HIV-1 r13034 mutant strain was determined. The format is functional, organism-based.
Data set [5] deals with Human immunodeficiency virus 1. Kind of data set: Protease inhibitory activity against HIV-1 r13363 mutant strain was determined. The format is functional, organism-based.
In data set [6] the test system is Human immunodeficiency virus 1. Put plainly: Protease inhibitory activity against HIV-1 GSS004421 mutant strain was determined. It is filed as functional, organism-based.
The test system of data set [7] is Human immunodeficiency virus 1. Kind of data set: Protease inhibitory activity against wild type HIV-1 IIIB was determined. The format is functional, organism-based.
Data set [8] has as its system Caco-2. Put plainly: In vitro increase in apparent permeability from apical to basolateral was determined in Caco-2 (human colon carcinoma) cells. It is filed as functional, cell-based. The gist of the method:
(§1)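 Caco-2 monolayer apparent permeability measured apical-to-basolateral and basolateral-to-apical; reported as Papp in cm/s (×10⁶).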
On the technique in general: Caco-2 cells form a polarised layer with tight junctions and transporters.

Data set [9] concerns Caco-2. Put plainly: In vitro increase in apparent permeability from basolateral to apical was determined in Caco-2 (human colon carcinoma) cells. The format is functional, cell-based. In a few lines: as §1
The nature of data set [10]: In vitro solubility at was determined; pH=5. It is filed as ADME. The gist of the method:
(§2)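 Aqueous solubility measured at pH 5 and pH 7, expressed in […].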

A short description of data set [11]: In vitro solubility at was determined; pH=7. It is filed as ADME. The gist of the method:
as §2

The nature of data set [12]: Maximum plasma concentration value in dog was determined at a dosage of 20 mg/kg. Also noted: dose 20 mg/kg. It is filed as ADME, organism-based, Canis lupus familiaris. In a few lines:
(§3)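 Oral dosing in dog at 20 mg/kg, coadministered with ritonavir. Compound given as a solution in PEG400 or in 40% w/v hydroxypropyl-β-cyclodextrin with 2% citric acid. Plasma Cmax, Tmax, t1/2 and AUC determined.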

Data set [13] in a line: Maximum plasma concentration value in wistar rat was determined at a dosage of 20 mg/kg. The format is ADME, organism-based. Details: dose 20 mg/kg. The gist of the method: (§4)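 Wistar rats, single-dose study at 20 mg/kg, compound formulated in PEG400. Plasma Cmax, Tmax, t1/2 and AUC determined.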
A short description of data set [14]: In vivo half life value in dog was determined at a dosage of 20 mg/kg. Details: dose 20 mg/kg. The format is ADME, organism-based, Canis lupus familiaris. The gist of the method: as §3
A short description of data set [15]: In vivo area under the concentration time curve value in wistar rat was determined at a dosage of 20 mg/kg. Also noted: dose 20 mg/kg. The format is ADME, organism-based. The gist of the method:
as §4

Data set [16] in a line: In vivo time to reach maximum plasma concentration value in wistar rat was determined at a dosage of 20 mg/kg. The format is ADME, organism-based. Details: dose 20 mg/kg. The gist of the method: as §4
The target of data set [17] is T1, Human immunodeficiency virus type 1 protease (Human immunodeficiency virus 1, UniProt Q72874). Kind of data set: (§5) Binding affinity against HIV-1 protease. In a few lines:
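Isothermal titration calorimetry by displacement: the protease was pre-titrated with acetylpepstatin (300 µM) as the weaker binder, then the inhibitor (125 or 200 µM in the syringe) was injected to saturation into protease (9–21 µM). Buffer was 10 mM sodium acetate pH 5.0, 2% DMSO, 2 mM TCEP. Heats of dilution were subtracted, and each run was done at least twice.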

Data set [18] in a line: In vivo area under the concentration time curve value in dog was determined at a dosage of 20 mg/kg. It is filed as ADME, organism-based, Canis lupus familiaris. Also noted: dose 20 mg/kg. The gist of the method: as §3
Data set [19] in a line: In vivo time to reach maximum plasma concentration value in dog was determined at a dosage of 20 mg/kg. It is filed as ADME, organism-based, Canis lupus familiaris. Details: dose 20 mg/kg. The gist of the method: as §3
The target of data set [20] is T1, Human immunodeficiency virus type 1 protease. The data set is described as §5. The source holds these as a separate data set.
A short description of data set [21]: In vivo half life value in wistar rat was determined at a dosage of 20 mg/kg. The format is ADME, organism-based. Details: dose 20 mg/kg. In a few lines: as §4

In brackets after ≈: the same amount, converted by molar mass.

`CNc1nc2ccc(S(=O)(=O)N(CC(C)C)C[C@@H](O)[C@H](Cc3ccccc3)NC(=O)O[C@H]3CO[C@H]4OCC[C@H]43)cc2o1` yielded a Metabolic stability in data set [1] of 70%. Besides, the pCC50 in [2] was less than 4.49. The pEC50 was found to be 8.13 in [3], 8.61 in data set [4], 7.5 in data set [5] and 8.07 in [6]. In data set [7], this compound gave an EC50 of 2 nM. In addition, the Papp was determined as 17.6 ×10⁻⁶ cm/s in data set [8] and 24 ×10⁻⁶ cm/s in [9]. Also, the figures for the solubility in data set [10] and in data set [11] were 10 µg/mL (≈ 16.6 µM) and less than 10 µg/mL, respectively. In addition, the Cmax was 986 ng/mL in data set [12] and 927 ng/mL in [13]. The compound further showed a half-life in data set [14] of 0.9 h. In addition, the figures for the AUC in data set [15] and in [18] were 1200 ng·h/mL and 2030 ng·h/mL, respectively. For the same compound, the Tmax in [16] is 1.4 h; in data set [19] it was 2 h. Moreover, in [17], the Kd is 0.9 nM.
The compound `CC(C)CN(CC(O)C(Cc1ccccc1)NC(=O)OC1CCOC1)S(=O)(=O)c1ccc(N)cc1` (stereo not drawn) showed a Kd in [20] of 0.4 nM.
For the compound `CC(C)CN(C[C@@H](O)[C@H](Cc1ccccc1)NC(=O)O[C@H]1CO[C@H]2OCC[C@H]21)S(=O)(=O)c1ccc2nc(N)oc2c1`, the Metabolic stability in data set [1] was 90%. This compound also registered a pCC50 in [2] of less than 4.49. Further, the pEC50 in [3] turned out to be 8.21; in data set [4], 8.19; in data set [5], 7.6; in data set [6], 8.06. The midpoint of the response in data set [7], the EC50, lay at 11.7 nM. Also, the apparent permeability (Papp) worked out at 3.8 ×10⁻⁶ cm/s in data set [8] and 23.8 ×10⁻⁶ cm/s in data set [9]. The compound further registered a Cmax in data set [13] of 260 ng/mL. In data set [15], this compound had an AUC of 448 ng·h/mL. In addition, in data set [16], the Tmax came to 1 h. In data set [21], this compound gave a half-life of 1.6 h.

Broadly, the pCC50 is the negative decadic logarithm of the CC50, by convention in mol/L. A high value points to a small CC50. By pEC50 is commonly meant the negative decadic logarithm of the EC50, by convention in mol/L. A low value points to a high EC50. As a reminder, the EC50 is the concentration needed to bring the measured effect to its halfway point. Read a high EC50 as a less potent agent. A word on the Papp: it is a coefficient for how fast a substance crosses the barrier. By solubility is commonly meant how much of the substance goes into solution per volume. Read a high solubility as a readily soluble substance. Usually Cmax stands for the peak of the concentration-time curve. By half-life is commonly meant the time in which the quantity being followed falls by half. A higher half-life goes with slow loss. The AUC is concentration integrated over time. A word on the Tmax: it is the time at which the peak concentration occurs. The term Kd denotes the constant that tells how readily two partners part at equilibrium. Read a low Kd as tighter binding.
